We go through 16 compounds from ChEMBL document CHEMBL1938269, “Synthesis and biological evaluation of 7-O-modified oroxylin A derivatives” (Bioorg Med Chem Lett, 2012).

Active and inactive are the calls of the source. The rule behind the calls is not given here.

Experiment [1] relates to HepG2. In words: Antiproliferative activity against human HepG2 cells after 48 hrs by MTT assay. Format: functional, cell-based. As to conditions: HepG2, 48 h.
Experiment [2] deals with HCT-116. In words: Ratio of oroxylin A IC50 to compound IC50 for human HCT116 cells. Format: functional.
Experiment [3] relates to HepG2. As to the kind of experiment: Induction of apoptosis in human HepG2 cells assessed as early apoptotic cells at 2 uM after 72 hrs by annexin-V FITC and PI staining based flow cytometry (reference value: 1.4 +/- 0.1%). Format: functional.
Experiment [4] deals with HepG2. As to the kind of experiment: Induction of apoptosis in human HepG2 cells assessed as viable cells at 1 uM after 72 hrs by annexin-V FITC and PI staining based flow cytometry (reference value: 94.5 +/- 0.6%). Format: functional. As to conditions: HepG2, 72 h, read-out: Activity.
Experiment [5] concerns HepG2. In words: Induction of apoptosis in human HepG2 cells assessed as non-viable necrotic cells at 1 uM after 72 hrs by annexin-V FITC and PI staining based flow cytometry (reference value: 2.7 +/- 0.1%). Format: functional.
The subject of experiment [6] is HepG2. In words: Induction of apoptosis in human HepG2 cells assessed as chromatin congregation and karyopyknosis at 1 to 4 uM after 72 hrs by DAPI staining-based fluorescent microscopy. In kind it is functional, cell-based. Put shortly:
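HepG2 cells exposed for 72 h, with untreated cells as control. Nuclei were stained with DAPI and viewed by fluorescence microscopy at 400×. Apoptotic cells were scored by chromatin congregation and karyopyknosis, seen as bright nuclear fluorescence. Arrows mark apoptotic cells.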

In experiment [7] the test system is HepG2. As to the kind of experiment: Induction of apoptosis in human HepG2 cells assessed as late apoptotic cells at 4 uM after 72 hrs by annexin-V FITC and PI staining based flow cytometry (reference value: 1.4 +/- 0.0%). Format: functional.
Experiment [8] deals with HepG2. In words: Induction of apoptosis in human HepG2 cells assessed as non-viable necrotic cells at 4 uM after 72 hrs by annexin-V FITC and PI staining based flow cytometry (reference value: 2.7 +/- 0.1%). Format: functional.
For experiment [9], the system named is HepG2. In words: Induction of apoptosis in human HepG2 cells assessed as early apoptotic cells at 1 uM after 72 hrs by annexin-V FITC and PI staining based flow cytometry (reference value: 1.4 +/- 0.1%). Format: functional.
Experiment [10] concerns HCT-116. In words: Antiproliferative activity against human HCT116 cells after 48 hrs by MTT assay. In kind it is functional, cell-based. As to conditions: HCT-116, 48 h.
For experiment [11], the system named is HepG2. In words: Induction of apoptosis in human HepG2 cells assessed as viable cells at 2 uM after 72 hrs by annexin-V FITC and PI staining based flow cytometry (reference value: 94.5 +/- 0.6%). Format: functional. As to conditions: HepG2, 72 h, read-out: Activity.
Experiment [12] has as its system HepG2. As to the kind of experiment: Induction of apoptosis in human HepG2 cells assessed as late apoptotic cells at 1 uM after 72 hrs by annexin-V FITC and PI staining based flow cytometry (reference value: 1.4 +/- 0.0%). In kind it is functional.
In experiment [13] the test system is HepG2. In words: Ratio of oroxylin A IC50 to compound IC50 for human HepG2 cells. In kind it is functional.
The test system of experiment [14] is HepG2. In words: Induction of apoptosis in human HepG2 cells assessed as viable cells at 4 uM after 72 hrs by annexin-V FITC and PI staining based flow cytometry (reference value: 94.5 +/- 0.6%). In kind it is functional. As to conditions: HepG2, 72 h, read-out: Activity.
A short description of experiment [15]: Antiproliferative activity against human BCG823 cells after 48 hrs by MTT assay. In kind it is functional, cell-based. As to conditions: BCG823, 48 h.
The test system of experiment [16] is HepG2. As to the kind of experiment: Induction of apoptosis in human HepG2 cells assessed as non-viable necrotic cells at 2 uM after 72 hrs by annexin-V FITC and PI staining based flow cytometry (reference value: 2.7 +/- 0.1%). In kind it is functional.
Experiment [17] is described as follows: Ratio of oroxylin A IC50 to compound IC50 for human BCG823 cells. Format: functional.
Experiment [18] relates to HepG2. In words: Induction of apoptosis in human HepG2 cells assessed as early apoptotic cells at 4 uM after 72 hrs by annexin-V FITC and PI staining based flow cytometry (reference value: 1.4 +/- 0.1%). Format: functional.
In experiment [19] the test system is HepG2. In words: Induction of apoptosis in human HepG2 cells assessed as late apoptotic cells at 2 uM after 72 hrs by annexin-V FITC and PI staining based flow cytometry (reference value: 1.4 +/- 0.0%). In kind it is functional.

For `COc1c(OCCCCN2CCCCC2)cc2oc(-c3ccccc3)cc(=O)c2c1O`, the values for the IC50 (in the experiment on HepG2 [1]; with HCT-116 [10]; in [15]) were 2.4 µM, 3 µM and 6.6 µM, respectively. Further, the “Ratio IC50” value (in the experiment with HCT-116 [2]; in the experiment on HepG2 [13]; in [17]) was 5 throughout. The Activity in the experiment with HepG2 [3] is recorded as 6.5%; in the experiment with HepG2 [5] it was 5.8%; in the experiment with HepG2 [7], 17.9%; with HepG2 [8], 37.5%; in the experiment on HepG2 [9], 3.4%; in the experiment on HepG2 [12], 1.9%. In addition, the Activity in the experiment with HepG2 [16] came to 2.7%; in the experiment with HepG2 [18], 14%; in the experiment with HepG2 [19], 3.5%. The viability at 1 µM with HepG2 [4] turned out to be 88.9%. The outcome with HepG2 [6] was Active. Besides, in the experiment with HepG2 [11], the viability at 2 µM amounted to 87.2%. In the experiment on HepG2 [14], the viability at 4 µM came to 30.6%.

On to `COc1c(OCCCCN2CCN(C)CC2)cc2oc(-c3ccccc3)cc(=O)c2c1O`, for which the IC50 was determined as 27.2 µM in the experiment with HepG2 [1], 12.5 µM in the experiment on HCT-116 [10] and 35.8 µM in experiment [15].

For `COc1c(OCCN2CCN(C)CC2)cc2oc(-c3ccccc3)cc(=O)c2c1O`, the IC50 in the experiment with HepG2 [1] was 15.4 µM; in the experiment on HCT-116 [10], 54.9 µM; in experiment [15] it was 20.5 µM.

Take `COc1c(OCCCN2CCCC2)cc2oc(-c3ccccc3)cc(=O)c2c1O`: the IC50 in the experiment on HepG2 [1] amounted to 20.5 µM; with HCT-116 [10] it was 26.6 µM; in experiment [15] it was 12 µM.

On to `COc1c(OCCCCN2CCCC2)cc2oc(-c3ccccc3)cc(=O)c2c1O`, for which the IC50 came out at 4.7 µM in the experiment with HepG2 [1], 1.4 µM in the experiment on HCT-116 [10] and 9.5 µM in experiment [15]. Moreover, the “Ratio IC50” value (in the experiment on HCT-116 [2]; in the experiment on HepG2 [13]; in [17]) was 5 throughout.

In the case of `CCN(CC)CCOc1cc2oc(-c3ccccc3)cc(=O)c2c(O)c1OC`, the IC50 with HepG2 [1] stood at 12 µM; in the experiment on HCT-116 [10], 39.6 µM; in experiment [15] it was 13 µM.

`COc1c(OCCCN2CCN(C)CC2)cc2oc(-c3ccccc3)cc(=O)c2c1O`: the IC50 with HepG2 [1] was 30.4 µM; with HCT-116 [10] it was 42.5 µM; in experiment [15], 42.3 µM.

Take `CCN(CC)CCCCOc1cc2oc(-c3ccccc3)cc(=O)c2c(O)c1OC`: the IC50 with HepG2 [1] worked out at 6.6 µM; in the experiment on HCT-116 [10], 5.1 µM; in experiment [15], 6.3 µM. Further, the “Ratio IC50” value (in the experiment on HCT-116 [2]; in the experiment on HepG2 [13]; in experiment [17]) was 5 throughout.

Regarding `COc1c(OCCCN2CCOCC2)cc2oc(-c3ccccc3)cc(=O)c2c1O`, the IC50 with HepG2 [1] was 74.8 µM; in the experiment on HCT-116 [10], 52.4 µM; in experiment [15], 41.6 µM.

On to `COc1c(O)cc2oc(-c3ccccc3)cc(=O)c2c1O` [OROXYLIN A], for which the IC50 was found to be 22.7 µM in the experiment on HepG2 [1], 33.9 µM in the experiment with HCT-116 [10] and 25.5 µM in experiment [15].

Take `COc1c(OCCN2CCCC2)cc2oc(-c3ccccc3)cc(=O)c2c1O`: the IC50 with HepG2 [1] amounted to 9.7 µM; in the experiment with HCT-116 [10], 23.4 µM; in experiment [15], 22.7 µM.

Regarding `COc1c(OCCCCN2CCOCC2)cc2oc(-c3ccccc3)cc(=O)c2c1O`, the IC50 was 50.6 µM with HepG2 [1], 32.4 µM in the experiment on HCT-116 [10] and 26.8 µM in experiment [15].

In the case of `COc1c(OCCCN2CCCCC2)cc2oc(-c3ccccc3)cc(=O)c2c1O`, the values for the IC50 (in the experiment with HepG2 [1]; in the experiment with HCT-116 [10]; in [15]) were 6.8 µM, 22.1 µM and 9.7 µM, respectively.

Take `COc1c(OCCN2CCOCC2)cc2oc(-c3ccccc3)cc(=O)c2c1O`: the IC50 with HepG2 [1] is 67.6 µM; in the experiment on HCT-116 [10], 56.3 µM; in [15] it was 38.2 µM.

Consider `COc1c(OCCN2CCCCC2)cc2oc(-c3ccccc3)cc(=O)c2c1O`, for which the values for the IC50 (in the experiment on HepG2 [1]; with HCT-116 [10]; in experiment [15]) were 17.1 µM, 21.1 µM and 26.9 µM, respectively.

As for `CCN(CC)CCCOc1cc2oc(-c3ccccc3)cc(=O)c2c(O)c1OC`, the half-inhibitory concentration (IC50) is 18 µM in the experiment on HepG2 [1], 23.4 µM with HCT-116 [10] and 3.5 µM in experiment [15].
